In PMC3269097 (Journal of Medicinal Chemistry, 2011):
pIC50: −log10 of the molar value.

Tests used:
human GluK2 = human GluK2 (Homo sapiens, UniProt Q13002); assay type: cell-based; settings: tested at a concentration of 100 μM
Summary of the method: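 HEK293 cells stably expressing homomeric human GluK2(Q), passaged no more than 20 times. Ca2+ influx read by fluorescence plate reader with concanavalin A present. Test compound is added over a range of concentrations, then L-glutamate plus antagonist (final glutamate 10 μM). Curves are fitted with slope fixed at 1 and top/bottom fixed at 100%/0% inhibition. KB is derived from IC50 by Cheng-Prusoff.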

AMPARs = settings: competition binding assays; ref [5c]; cited from earlier work
GluN1a/GluN2D NMDAR [1] = molecular target: GluN1a/GluN2D NMDAR (Rattus norvegicus, UniProt Q62645); assay type: cell-based
GluN1a/GluN2A NMDAR [2] = molecular target: GluN1a/GluN2A NMDAR (Rattus norvegicus, UniProt P35439+Q00959); assay type: cell-based
GluN1a/GluN2B NMDAR [3] = molecular target: GluN1a/GluN2B NMDAR (Rattus norvegicus, UniProt P35439+Q00960); assay type: cell-based
GluN1a/GluN2C NMDAR = GluN1a/GluN2C NMDAR (Rattus norvegicus, UniProt P35439+Q00961); assay type: cell-based
GluN1a/GluN2D NMDAR [4] = molecular target: GluN1a/GluN2D NMDAR (Rattus norvegicus, UniProt P35439+Q62645); assay type: cell-based
GluN1a/GluN2A NMDAR [5] = molecular target: GluN1a/GluN2A NMDAR (Rattus norvegicus, UniProt Q00959); assay type: cell-based; settings: at a concentration of 100 μM
GluN1a/GluN2B NMDAR [6] = molecular target: GluN1a/GluN2B NMDAR (Rattus norvegicus, UniProt Q00960); assay type: cell-based; settings: at a concentration of 100 μM
Solubility observations = assay type: physicochemical; settings: for water solubility: at higher concentrations
human GluK1 [7] = molecular target: T1, human GluK1 (Homo sapiens, UniProt P39086); assay type: cell-based; settings: from KB values
human GluK1 [8] = molecular target: T1, human GluK1; experiment: Electrophysiological assay; assay type: cell-based; settings: electrophysiological assays
Summary of the method: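 Whole-cell patch clamp at −70 mV on HEK293 cells stably expressing homomeric human GluK1 or GluK3. Cells are bathed in HBS pH 7.4 at 20°C and lifted into a piezo-driven theta tube. 30 mM glutamate is applied for 100 ms every 20 s. Antagonist is added to both barrels for about 2 min, giving 5 concentrations per cell, each averaged over 6 sweeps. IC50 values are reported with 95% confidence intervals.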

native AMPARs = assay type: cell-based, rat; settings: 100 μM, n=4
Summary of the method: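 Field EPSPs in transverse rat hippocampal slices (400 μm), perfused at 29°C. Mossy fibers stimulated via the dentate granule cell layer every 60 s. Responses averaged every 2 min and measured as 20–80% slope. Test compound at 100 μM perfused for 30 min. Results expressed as % of control slope, mean ± s.e.m., n=4, compared by Student's t test.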

wildtype (WT) GluK3 = wildtype (WT) GluK3 (Homo sapiens, UniProt Q13003); experiment: [3H]kainate competition binding to wildtype GluK3 membranes; settings: 18i 100 μM, 300 μM, 1 mM; 20 nM [3H]kainate
Summary of the method: (§1)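 Filtration binding on human GluK3a membranes. Wildtype comes from stably transfected HEK293 (hygromycin); the A660S mutant is transiently PEI-transfected for 48 h. Membranes are prepared by hypotonic sonication and washed in 50 mM Tris-citrate pH 7.4. Assay uses 20 nM [3H]kainate, with 1 mM kainate defining non-specific binding. Test compound at 100 μM, 300 μM and 1 mM; three experiments in triplicate.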

[9] = molecular target: GluK3 A660S mutant receptor (Homo sapiens, UniProt Q13003, A691S); experiment: [3H]kainate competition binding to GluK3 A660S mutant membranes; settings: 18i 100 μM, 300 μM, 1 mM; 20 nM [3H]kainate; compared with wild type
Summary of the method: as §1

[10] = test system: male Wistar rats with partial saphenous nerve ligation injury (PSNI); experiment: Nociceptive behaviour in rats, partial saphenous nerve ligation injury; assay type: in vivo, rat
Summary of the method: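 Male Wistar rats (~250 g) habituated to testing, tested before saphenous nerve injury. Test compound or vehicle given i.p. (n=5/group), testing starts 15 min later. Von Frey hairs applied to the plantar hindpaw (≤5 s, five times per paw, both paws); thresholds taken from stimulus-response curves. Radiant-heat withdrawal latency is the mean of three stimulations per paw.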

GluN1a/GluN2C NMDAR, sequence (Q00961 20-1237, other chains not shown): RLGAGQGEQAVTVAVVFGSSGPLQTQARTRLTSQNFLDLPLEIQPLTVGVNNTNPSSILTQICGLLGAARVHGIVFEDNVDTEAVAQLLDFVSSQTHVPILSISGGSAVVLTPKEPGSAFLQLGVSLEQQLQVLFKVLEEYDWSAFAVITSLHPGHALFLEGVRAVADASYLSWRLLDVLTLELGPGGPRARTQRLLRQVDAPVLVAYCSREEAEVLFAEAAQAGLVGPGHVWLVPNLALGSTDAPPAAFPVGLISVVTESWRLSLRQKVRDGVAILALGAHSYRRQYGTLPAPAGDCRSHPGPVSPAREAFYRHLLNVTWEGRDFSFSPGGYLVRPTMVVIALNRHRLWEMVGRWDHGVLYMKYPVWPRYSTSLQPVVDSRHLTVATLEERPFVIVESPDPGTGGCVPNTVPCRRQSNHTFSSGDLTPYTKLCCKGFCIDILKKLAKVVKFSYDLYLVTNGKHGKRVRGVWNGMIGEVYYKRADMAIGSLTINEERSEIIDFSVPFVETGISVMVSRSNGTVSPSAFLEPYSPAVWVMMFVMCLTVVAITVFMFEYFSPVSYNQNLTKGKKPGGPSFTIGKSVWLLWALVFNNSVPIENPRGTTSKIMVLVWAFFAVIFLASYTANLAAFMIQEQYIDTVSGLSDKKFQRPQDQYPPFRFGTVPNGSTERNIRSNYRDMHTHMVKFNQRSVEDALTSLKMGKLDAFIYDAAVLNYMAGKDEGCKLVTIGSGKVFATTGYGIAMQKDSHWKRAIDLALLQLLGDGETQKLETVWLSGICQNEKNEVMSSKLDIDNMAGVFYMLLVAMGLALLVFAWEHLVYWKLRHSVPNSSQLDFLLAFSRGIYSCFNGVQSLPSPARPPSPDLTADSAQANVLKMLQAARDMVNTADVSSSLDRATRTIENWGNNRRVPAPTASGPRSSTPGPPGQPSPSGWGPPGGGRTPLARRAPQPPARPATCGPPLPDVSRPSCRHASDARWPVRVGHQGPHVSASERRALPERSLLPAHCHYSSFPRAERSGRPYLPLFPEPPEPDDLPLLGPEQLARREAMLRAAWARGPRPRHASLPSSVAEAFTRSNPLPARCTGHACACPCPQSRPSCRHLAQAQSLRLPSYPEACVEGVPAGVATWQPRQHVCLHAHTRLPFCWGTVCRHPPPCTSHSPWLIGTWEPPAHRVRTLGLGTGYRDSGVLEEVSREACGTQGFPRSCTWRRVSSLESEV
T1 sequence (P39086 31-905 isoform P39086-2 limits assumed): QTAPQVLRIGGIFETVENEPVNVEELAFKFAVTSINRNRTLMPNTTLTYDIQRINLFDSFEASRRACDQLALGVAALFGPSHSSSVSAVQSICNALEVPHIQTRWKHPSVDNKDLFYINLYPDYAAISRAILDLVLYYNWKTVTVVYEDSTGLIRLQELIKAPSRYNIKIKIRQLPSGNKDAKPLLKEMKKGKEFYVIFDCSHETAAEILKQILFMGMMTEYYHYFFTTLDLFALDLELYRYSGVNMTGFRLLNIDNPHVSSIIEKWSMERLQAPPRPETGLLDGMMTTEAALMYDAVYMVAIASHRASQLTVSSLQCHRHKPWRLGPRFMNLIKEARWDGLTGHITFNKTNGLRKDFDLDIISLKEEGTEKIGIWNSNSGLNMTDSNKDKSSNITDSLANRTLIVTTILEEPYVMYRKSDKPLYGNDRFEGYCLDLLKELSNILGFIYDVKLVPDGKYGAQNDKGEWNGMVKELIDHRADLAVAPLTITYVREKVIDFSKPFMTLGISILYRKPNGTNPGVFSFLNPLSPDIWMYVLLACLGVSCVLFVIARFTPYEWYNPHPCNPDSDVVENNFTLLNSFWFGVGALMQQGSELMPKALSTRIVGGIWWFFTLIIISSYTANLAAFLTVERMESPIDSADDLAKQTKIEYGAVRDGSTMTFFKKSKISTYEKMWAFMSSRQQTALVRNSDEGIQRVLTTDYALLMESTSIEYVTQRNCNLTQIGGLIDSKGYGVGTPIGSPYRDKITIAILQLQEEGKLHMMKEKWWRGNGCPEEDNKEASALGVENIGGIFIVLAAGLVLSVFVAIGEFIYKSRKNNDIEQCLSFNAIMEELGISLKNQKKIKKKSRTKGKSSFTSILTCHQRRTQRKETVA
GluN1a/GluN2D NMDAR (Rattus norvegicus, UniProt Q62645), sequence (Q62645 28-1323, other chains not shown): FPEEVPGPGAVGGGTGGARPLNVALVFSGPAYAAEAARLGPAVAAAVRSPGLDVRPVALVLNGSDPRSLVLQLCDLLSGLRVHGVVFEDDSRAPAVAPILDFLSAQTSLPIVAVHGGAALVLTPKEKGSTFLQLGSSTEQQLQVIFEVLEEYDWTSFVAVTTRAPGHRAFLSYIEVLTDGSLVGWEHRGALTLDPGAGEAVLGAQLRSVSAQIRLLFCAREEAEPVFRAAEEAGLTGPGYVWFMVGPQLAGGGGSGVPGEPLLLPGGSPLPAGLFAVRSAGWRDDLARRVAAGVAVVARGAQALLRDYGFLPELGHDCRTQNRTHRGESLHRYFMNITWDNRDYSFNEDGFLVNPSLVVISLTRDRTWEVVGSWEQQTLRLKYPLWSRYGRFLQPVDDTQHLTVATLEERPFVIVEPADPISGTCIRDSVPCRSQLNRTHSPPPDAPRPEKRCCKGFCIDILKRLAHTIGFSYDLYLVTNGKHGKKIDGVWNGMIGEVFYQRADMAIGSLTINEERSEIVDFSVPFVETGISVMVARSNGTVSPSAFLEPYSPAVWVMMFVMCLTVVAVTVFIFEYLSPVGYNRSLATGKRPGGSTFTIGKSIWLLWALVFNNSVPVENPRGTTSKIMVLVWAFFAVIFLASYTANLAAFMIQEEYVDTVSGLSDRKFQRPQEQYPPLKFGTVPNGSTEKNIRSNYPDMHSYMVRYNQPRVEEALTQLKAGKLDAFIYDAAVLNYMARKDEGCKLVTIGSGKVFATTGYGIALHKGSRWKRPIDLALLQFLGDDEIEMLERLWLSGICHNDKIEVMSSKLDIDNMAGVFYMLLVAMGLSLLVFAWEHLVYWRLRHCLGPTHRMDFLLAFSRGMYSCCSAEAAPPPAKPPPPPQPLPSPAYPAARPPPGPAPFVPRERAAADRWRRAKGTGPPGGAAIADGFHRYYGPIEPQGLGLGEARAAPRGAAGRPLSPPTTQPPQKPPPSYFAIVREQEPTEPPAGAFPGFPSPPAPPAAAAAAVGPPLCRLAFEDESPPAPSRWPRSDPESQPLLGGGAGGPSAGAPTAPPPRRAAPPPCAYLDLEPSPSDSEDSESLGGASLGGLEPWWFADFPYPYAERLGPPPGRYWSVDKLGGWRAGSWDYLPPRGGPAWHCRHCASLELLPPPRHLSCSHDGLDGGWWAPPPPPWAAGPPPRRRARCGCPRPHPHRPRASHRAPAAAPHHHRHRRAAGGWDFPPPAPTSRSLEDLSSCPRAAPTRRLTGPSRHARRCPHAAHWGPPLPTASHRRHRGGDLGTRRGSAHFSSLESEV
human GluK2, sequence (Q13002 32-908): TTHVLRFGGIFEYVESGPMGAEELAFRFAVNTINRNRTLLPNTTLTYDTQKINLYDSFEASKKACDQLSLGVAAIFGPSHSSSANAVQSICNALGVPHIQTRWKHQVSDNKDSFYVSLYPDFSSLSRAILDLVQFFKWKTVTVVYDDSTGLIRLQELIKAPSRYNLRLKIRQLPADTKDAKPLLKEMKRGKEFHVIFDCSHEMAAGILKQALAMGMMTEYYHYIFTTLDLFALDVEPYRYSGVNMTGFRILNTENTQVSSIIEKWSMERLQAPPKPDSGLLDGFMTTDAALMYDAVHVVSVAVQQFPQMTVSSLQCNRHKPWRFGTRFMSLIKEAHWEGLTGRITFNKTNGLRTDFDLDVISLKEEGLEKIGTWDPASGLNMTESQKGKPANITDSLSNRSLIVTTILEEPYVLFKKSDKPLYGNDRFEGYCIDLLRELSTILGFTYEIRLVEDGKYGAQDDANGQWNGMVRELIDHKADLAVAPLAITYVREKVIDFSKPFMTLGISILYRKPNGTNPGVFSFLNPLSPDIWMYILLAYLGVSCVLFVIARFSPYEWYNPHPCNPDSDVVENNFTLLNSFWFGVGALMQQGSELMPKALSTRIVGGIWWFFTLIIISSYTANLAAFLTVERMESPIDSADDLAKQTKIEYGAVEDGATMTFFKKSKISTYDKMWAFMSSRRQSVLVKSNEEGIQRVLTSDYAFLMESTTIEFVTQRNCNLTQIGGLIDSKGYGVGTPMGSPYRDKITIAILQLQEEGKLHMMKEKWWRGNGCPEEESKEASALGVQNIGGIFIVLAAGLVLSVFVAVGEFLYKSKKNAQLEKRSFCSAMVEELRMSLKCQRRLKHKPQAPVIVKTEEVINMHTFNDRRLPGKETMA
GluN1a/GluN2D NMDAR (Rattus norvegicus, UniProt P35439+Q62645), sequence (Q62645 28-1323, other chains not shown): as the sequence (Q62645 28-1323, other chains not shown) above

O=C(O)[C@H]1NCCN(C(=O)c2ccc3c(c2)CCc2ccccc2-3)[C@H]1C(=O)O [Compound 34g]
GluK2 antagonist activity (human GluK2): no GluK2 antagonist activity

O=C(O)[C@H]1NCCN(C(=O)c2ccc(/N=N/c3ccccc3)cc2)[C@H]1C(=O)O [Compound 18l]
GluK2 antagonist activity (human GluK2): no GluK2 antagonist activity
inhibition of [3H]AMPA binding (AMPARs): only very weak inhibitors

O=C(O)[C@H]1NCCN(C(=O)c2ccc(-c3ccccc3)cc2)[C@H]1C(=O)O [Compound 34b]
GluK2 antagonist activity (human GluK2): no GluK2 antagonist activity

O=C(O)[C@H]1NCCN(C(=O)c2ccc(C#Cc3ccccc3)cc2)[C@H]1C(=O)O [Compound 18k]
GluK2 antagonist activity (human GluK2): no GluK2 antagonist activity
inhibition of [3H]AMPA binding (AMPARs): only very weak inhibitors

O=C(O)C1NCCN(C(=O)c2ccc3c(ccc4ccccc43)c2)C1C(=O)O (stereo not drawn) [(±)-4]
GluK2 antagonist activity (human GluK2): no GluK2 antagonist activity

O=C(O)C1NCCN(C(=O)c2ccc3c(ccc4ccccc43)c2)C1C(=O)O (single isomer, unassigned; (+)) [(+)-4, (+)-1-(Phenanthrene-2-carbonyl)piperazine-2,3-dicarboxylic acid]
fold lower affinity for GluN2D than the (−)-4 isomer (GluN1a/GluN2D NMDAR [1]): 50 fold

O=C(O)c1ccc2cc(C(=O)N3CCN[C@H](C(=O)O)[C@@H]3C(=O)O)ccc2c1 [Compound 19]
pIC50 (GluN1a/GluN2A NMDAR [2]): < 4.00
pIC50 (GluN1a/GluN2B NMDAR [3]): < 4.00
pIC50 (GluN1a/GluN2C NMDAR): < 4.00
pIC50 (GluN1a/GluN2D NMDAR [4]): < 4.00

O=C(O)[C@H]1NCCN(C(=O)c2ccc3cc(-c4ccccc4)ccc3c2)[C@H]1C(=O)O (relative stereo) [Compound 18d, (2R*,3S*)-1-(6-Phenylnaphthalene-2-carbonyl)piperazine-2,3-dicarboxylic acid]
pIC50 (GluN1a/GluN2A NMDAR [2]): < 4.00
antagonism of GluN2A (GluN1a/GluN2A NMDAR [5]): 30–37%
pIC50 (GluN1a/GluN2B NMDAR [3]): < 4.00
antagonism of GluN2B (GluN1a/GluN2B NMDAR [6]): 30–37%
GluK2 antagonist activity (human GluK2): no GluK2 antagonist activity
solubility in electrophysiological recording buffer (Solubility observations; 300 μM, room temperature, visible light scattering): insoluble at high concentrations
water solubility (Solubility observations): poor water solubility

O=C(O)[C@H]1NCCN(Cc2ccc3c(ccc4ccccc43)c2)[C@H]1C(=O)O [Compound 34f]
fold lower affinity for GluK1 compared to (±)-4 (human GluK1 [7]): 5 fold

O=C(O)[C@@H]1NCCN(C(=O)c2ccc3c(ccc4ccccc43)c2)[C@H]1C(=O)O [Compound 34d]
fold lower affinity for GluK1 compared to (±)-4 (human GluK1 [7]): 8 fold

O=C(O)[C@H]1NCCN(C(=O)c2ccc3cc(Br)c4ccccc4c3c2)[C@H]1C(=O)O (relative stereo) [Compound 18h, (2R*,3S*)-1-(9-Bromophenanthrene-3-carbonyl)piperazine-2,3-dicarboxylic acid]
inhibition of [3H]AMPA binding (AMPARs): only very weak inhibitors

O=C(O)[C@H]1NCCN(C(=O)c2ccc(CCc3ccccc3)cc2)[C@H]1C(=O)O [Compound 21]
pIC50 (GluN1a/GluN2A NMDAR [2]): < 4.00
pIC50 (GluN1a/GluN2B NMDAR [3]): < 4.00
pIC50 (GluN1a/GluN2C NMDAR): < 4.00
pIC50 (GluN1a/GluN2D NMDAR [4]): < 4.00
antagonism of GluN2D (GluN1a/GluN2D NMDAR [1]; at a concentration of 100 μM): ~ 10%
fold lower affinity for GluK1 compared to 34b (human GluK1 [7]): approximately 2 fold
fold lower affinity for GluK1 compared to (±)-4 (human GluK1 [7]): 9 fold

O=C(O)[C@H]1NCCN(C(=O)c2ccc3ccc4ccccc4c3c2)[C@H]1C(=O)O [Compound 5]
selectivity for GluN2D versus GluK1 (GluN1a/GluN2D NMDAR [1]; GluN2D Ki versus GluK1 KB): around 10 fold
GluK2 antagonist activity (human GluK2): no GluK2 antagonist activity
inhibition of [3H]AMPA binding (AMPARs): only very weak inhibitors

O=C(O)[C@H]1NCCN(C(=O)c2ccc3c(ccc4cc(Br)ccc43)c2)[C@H]1C(=O)O [Compound 34e]
GluK2 antagonist activity (human GluK2): no GluK2 antagonist activity

O=C(O)[C@H]1NCCN(C(=O)c2ccc3cc(I)c4ccccc4c3c2)[C@H]1C(=O)O (relative stereo) [Compound 18i, (2R*,3S*)-1-(9-Iodophenanthrene-3-carbonyl)piperazine-2,3-dicarboxylic acid]
fold higher affinity for GluK1 compared to 18c (human GluK1 [7]): 1.7 fold
fold lower IC50 for GluK1 versus GluK3 (human GluK1 [8]): > 100 fold
AMPAR mediated fEPSP response in the presence of compound, % of slope (native AMPARs; 30 min perfusion, control 100 ± 2%, mean ± s.e.m.): 99 ± 2%
antagonist activity on AMPAR mediated EPSPs in CA3 region of the hippocampus (native AMPARs): no antagonist activity
inhibition of [3H]kainate binding to wild type GluK3 (wildtype (WT) GluK3): low binding affinity
inhibition of [3H]kainate binding to A660S point mutant of GluK3 [9]: more potently inhibited
thermal withdrawal latency to radiant heat ([10]; 30 mg/kg i.p., acute, day 7 after PSNI, n=5 per group): increased thermal withdrawal latency in these animals above baseline values
mechanical withdrawal threshold (mechanical allodynia) ([10]; 30 mg/kg i.p., acute, day 7 after PSNI, versus vehicle, n=5 per group): completely reversed the drop in mechanical withdrawal threshold
antinociceptive effects in normal animals ([10]; normal animals before nerve injury (not shown)): exerted antinociceptive effects

O=C(O)c1ccc(-c2ccc(C(=O)N3CCN[C@H](C(=O)O)[C@@H]3C(=O)O)cc2)cc1 [Compound 20]
pIC50 (GluN1a/GluN2B NMDAR [3]): < 4.00
pIC50 (GluN1a/GluN2C NMDAR): < 4.00
fold lower affinity for GluK1 compared to 34b (human GluK1 [7]): 5 fold
water solubility (Solubility observations): poor water solubility

O=C(O)[C@@H]1[C@H](C(=O)O)NCCN1C(=O)c1ccc2c(ccc3ccccc32)c1 [(−)-4, (−)-1-(Phenanthrene-2-carbonyl)piperazine-2,3-dicarboxylic acid]
fold higher affinity for GluK1 than the (+)-4 enantiomer (human GluK1 [7]): 27 fold
GluK2 antagonist activity (human GluK2): no GluK2 antagonist activity

O=C(O)[C@H]1NCCN(C(=O)c2ccc3cc(I)ccc3c2)[C@H]1C(=O)O (relative stereo) [Compound 18c, (2R*,3S*)-1-(6-Iodonaphthalene-2-carbonyl)piperazine-2,3-dicarboxylic acid]
GluK2 antagonist activity (human GluK2): no GluK2 antagonist activity
